According to ChEMBL document CHEMBL3817796, “Discovery of Novel 15-Lipoxygenase Activators To Shift the Human Arachidonic Acid Metabolic Network toward Inflammation Resolution” (J Med Chem, 2016):
Calls of active or inactive are those of the source. The rule behind the calls is not given here.

Experiments:
[1] = molecular target: T1, Polyunsaturated fatty acid lipoxygenase ALOX15 (Homo sapiens) (UniProt P16050); assay: Activation of 15-LOX in human PMN assessed as 12-HETE production at 6.2 to 40 uM pre-incubated for 15 mins before A23187, Ca2+ and Mg2+ stimulation for 1 hr by LC-MS method
T1 sequence (whole entry): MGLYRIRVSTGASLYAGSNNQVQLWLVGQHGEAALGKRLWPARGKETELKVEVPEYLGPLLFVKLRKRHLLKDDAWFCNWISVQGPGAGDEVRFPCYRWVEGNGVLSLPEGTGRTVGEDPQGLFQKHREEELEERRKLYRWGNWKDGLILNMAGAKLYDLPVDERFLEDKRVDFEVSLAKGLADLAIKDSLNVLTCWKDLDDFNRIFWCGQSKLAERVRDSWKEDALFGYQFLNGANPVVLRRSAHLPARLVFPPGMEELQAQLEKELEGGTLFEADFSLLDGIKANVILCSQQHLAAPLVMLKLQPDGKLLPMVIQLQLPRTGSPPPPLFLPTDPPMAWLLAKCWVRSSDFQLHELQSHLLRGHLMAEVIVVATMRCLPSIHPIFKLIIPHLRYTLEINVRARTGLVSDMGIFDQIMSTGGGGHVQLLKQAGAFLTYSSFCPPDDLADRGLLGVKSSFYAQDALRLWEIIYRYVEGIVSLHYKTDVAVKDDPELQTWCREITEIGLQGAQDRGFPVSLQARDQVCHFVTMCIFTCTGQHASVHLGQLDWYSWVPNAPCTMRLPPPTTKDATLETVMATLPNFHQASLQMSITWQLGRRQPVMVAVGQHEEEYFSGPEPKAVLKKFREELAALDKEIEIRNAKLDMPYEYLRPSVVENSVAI
Method in brief: (§1)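 PMNs preincubated 15 min at 37 °C with compound or vehicle, then stimulated 1 h at 37 °C with 10 μM A23187 plus 2 mM Ca2+ and 2 mM Mg2+. Reactions stopped with cold methanol. Eicosanoids quantified by LC-MS.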

[2] = molecular target: T2, Polyunsaturated fatty acid 5-lipoxygenase (Homo sapiens) (UniProt P09917); assay: Inhibition of human 5-LOX expressed in Escherichia coli BL21-DE3 of assessed as reduction in H2DCFDA oxidation at 100 uM using arachidonic acid substrate incubated for 5 mins by fluorescence spectrophotometry
T2 sequence (whole entry): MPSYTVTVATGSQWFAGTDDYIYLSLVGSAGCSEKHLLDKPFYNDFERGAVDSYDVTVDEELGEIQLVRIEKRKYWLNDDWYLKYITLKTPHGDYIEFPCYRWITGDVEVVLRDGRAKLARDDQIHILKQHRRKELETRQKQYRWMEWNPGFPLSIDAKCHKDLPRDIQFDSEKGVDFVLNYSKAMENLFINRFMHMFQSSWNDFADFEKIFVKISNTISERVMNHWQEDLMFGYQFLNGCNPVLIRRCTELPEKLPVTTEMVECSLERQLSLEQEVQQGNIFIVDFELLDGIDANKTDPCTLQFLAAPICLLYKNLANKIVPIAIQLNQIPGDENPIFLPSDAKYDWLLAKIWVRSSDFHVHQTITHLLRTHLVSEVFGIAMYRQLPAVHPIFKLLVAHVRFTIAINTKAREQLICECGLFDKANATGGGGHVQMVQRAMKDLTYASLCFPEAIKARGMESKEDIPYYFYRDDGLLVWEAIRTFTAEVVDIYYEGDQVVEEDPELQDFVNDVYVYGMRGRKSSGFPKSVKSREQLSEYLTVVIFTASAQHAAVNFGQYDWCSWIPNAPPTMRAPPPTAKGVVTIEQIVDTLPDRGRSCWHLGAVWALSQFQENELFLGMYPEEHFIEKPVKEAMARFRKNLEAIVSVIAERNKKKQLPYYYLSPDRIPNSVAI
Method in brief: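 Human 5-LOX activity followed as AA-driven oxidation of H2DCFDA to fluorescent dichlorofluorescein (ex 500/em 520 nm), recorded for 5 min. Compound handled as in the 15-LOX assay.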

[3] = molecular target: T1, Polyunsaturated fatty acid lipoxygenase ALOX15 (Homo sapiens); assay: Activation of 15-LOX in human whole blood assessed as increase in 13-HODE production at 100 uM pre-incubated for 20 mins before stimulation with LPS and A23187 for 120 mins in presence of 2 uM […] inhibitor Zileuton by LC-MS/MS method; format: tissue-based
Method in brief: (§2)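 Human blood preincubated 20 min at 37 °C with DMSO vehicle or compound in DMSO. LPS added at 100 μg/mL for 24 h at 37 °C, then A23187 at 20 μg/mL final. Samples frozen in liquid nitrogen at time points, lysed by freeze–thaw, with PGB2 internal standard. Analysed by C18 LC-MRM MS, negative ion. Change = control-normalized concentration minus 1, ×100%; 120 min value from AUC.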

[4] = molecular target: T1, Polyunsaturated fatty acid lipoxygenase ALOX15 (Homo sapiens); assay: Activation of 15-LOX in human whole blood assessed as 15-HETE production at 100 uM pre-incubated for 20 mins before stimulation with LPS and A23187 for 120 mins in presence of 2 uM 5-LOX inhibitor Zileuton by LC-MS/MS method; format: tissue-based; method in brief: as §2
[5] = molecular target: T1, Polyunsaturated fatty acid lipoxygenase ALOX15 (Homo sapiens); assay: Activation of 15-LOX in human PMN assessed as 15-HETE production at 6.2 to 40 uM pre-incubated for 15 mins before A23187, Ca2+ and Mg2+ stimulation for 1 hr by LC-MS method; method in brief: as §1
[6] = molecular target: Prostaglandin G/H synthase 1 (Homo sapiens) (UniProt P23219); assay: Activation of COX1 (unknown origin) assessed as PGG2 to PGH2 conversion by measuring N,N,N',N'-tetramethyl-p-phenylenediamine oxidation at 100 uM by spectrophotometry
Sequence of Prostaglandin G/H synthase 1 (Homo sapiens) (P23219 whole entry): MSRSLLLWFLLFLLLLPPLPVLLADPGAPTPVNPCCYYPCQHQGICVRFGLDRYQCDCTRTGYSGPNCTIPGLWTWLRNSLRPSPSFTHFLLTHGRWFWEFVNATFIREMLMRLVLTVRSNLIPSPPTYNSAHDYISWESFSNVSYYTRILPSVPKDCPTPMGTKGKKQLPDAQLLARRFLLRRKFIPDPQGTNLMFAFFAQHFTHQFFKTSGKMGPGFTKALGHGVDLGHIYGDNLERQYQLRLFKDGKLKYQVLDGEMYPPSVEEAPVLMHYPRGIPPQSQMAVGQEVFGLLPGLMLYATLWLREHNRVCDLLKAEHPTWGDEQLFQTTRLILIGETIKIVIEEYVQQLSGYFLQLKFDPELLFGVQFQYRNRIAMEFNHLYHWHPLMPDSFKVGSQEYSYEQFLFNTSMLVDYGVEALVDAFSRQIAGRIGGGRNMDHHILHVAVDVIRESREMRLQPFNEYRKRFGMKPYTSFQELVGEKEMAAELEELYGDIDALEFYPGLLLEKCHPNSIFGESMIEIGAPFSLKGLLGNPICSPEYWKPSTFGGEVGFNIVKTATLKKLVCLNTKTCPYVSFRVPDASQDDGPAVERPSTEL

[7] = molecular target: T1, Polyunsaturated fatty acid lipoxygenase ALOX15 (Homo sapiens); assay: Activation of 15-LOX in human whole blood assessed as increase in 15-HETE production at 100 uM pre-incubated for 20 mins before stimulation with LPS and A23187 for 120 mins in presence of 0.16 to 20 uM 5-LOX inhibitor Zileuton by LC-MS/MS method; format: tissue-based; method in brief: as §2
[8] = molecular target: T1, Polyunsaturated fatty acid lipoxygenase ALOX15 (Homo sapiens); assay: Activation of 15-LOX in human whole blood assessed as increase in 15-HETE production at 100 uM pre-incubated for 20 mins before stimulation with LPS and A23187 for 120 mins by LC-MS/MS method; format: tissue-based; method in brief: as §2
Prostaglandin E synthase = molecular target: T3, Prostaglandin E synthase (Homo sapiens, UniProt O14684); assay: Inhibition of mPGES-1 (unknown origin) assessed as reduction in conversion of PGH2 to PGE2 by EIA method
T3 sequence (O14684 whole entry): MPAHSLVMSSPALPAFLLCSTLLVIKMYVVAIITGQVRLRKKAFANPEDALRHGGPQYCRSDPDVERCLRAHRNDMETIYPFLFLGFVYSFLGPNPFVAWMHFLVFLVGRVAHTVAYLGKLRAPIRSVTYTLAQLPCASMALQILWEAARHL
Method in brief: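 mPGES-1 activity taken as conversion of PGH2 to PGE2, with PGE2 measured by EIA. Compound handled as in the 15-LOX assay.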

Q: For `CN1CCN(CC(=O)N2N=C3/C(=C/c4ccccc4)CCCC3C2c2ccccc2)CC1` (centres undefined), which Activity [1] is on record?
A: Its Activity is “Active”.

Q: And the inhibition [2]?
A: The inhibition was less than 5%.

Q: What about the Activity [3] of the same molecule?
A: The Activity was “Active”.

Q: And the Activity [4]?
A: Its Activity is 36%.

Q: What about the Activity [5] of the same molecule?
A: Its Activity is “Active”.

Q: And the Activity [6]?
A: Its Activity is less than 5%.

Q: And the Activity [7]?
A: Its Activity is “Active”.

Q: And the Activity [8]?
A: Its Activity is 33%.

Q: And the IC50 (Prostaglandin E synthase)?
A: The IC50 was 20 µM.
